PMC10107787 (Chemistry (Weinheim an Der Bergstrasse, Germany), 2022)

Assays:
[1] = LogD7.4, miniaturized shake-flask procedure; assay type: physicochemical; conditions: pH 7.4
Outline: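 Measured in three repeats, and the reported logD is their mean.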

[2] = Permeability across Caco-2 cell monolayers; assay type: in vitro ADME; conditions: human, Caco-2, ER (efflux ratio, Papp BA/Papp AB), Caco-2 cell monolayers, no inhibitors
Outline: (§1)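 Apical‑to‑basolateral and basolateral‑to‑apical Papp were measured across Caco‑2 monolayers. Efflux ratio is Papp BA/Papp AB. A parallel set was run with a cocktail of three inhibitors aimed at the three major efflux transporters. Papp AB is the mean±std of three repeats.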

[3] = Amide temperature coefficients by variable temperature 1H NMR; assay type: physicochemical
Outline: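 Variable-temperature ¹H NMR at 500 MHz with a cryoprobe, using 16 scans and a 0.7 s relaxation delay. DMSO‑d₆ series ran from 25 to 65 or 20 to 60 °C; the CDCl₃ series ran from 10 to 50 °C; both used 10 °C steps. Each NH coefficient was calculated as (δ_high−δ_low)/(T_high−T_low), in ppb/K.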

[4] = system: Caco‐2 cell monolayers; test: Permeability across Caco-2 cell monolayers; assay type: in vitro ADME
Outline: as §1

In the case of COC(=O)N[C@H](C(=O)N1CCC[C@H]1c1nc(-c2ccc(-c3ccc(-c4c[nH]c([C@@H]5CCCN5C(=O)[C@@H](NC(=O)OC)C(C)C)n4)cc3)cc2)c[nH]1)C(C)C [Daclatasvir], the logD [1] is reported as 3.9, the efflux ratio [2] is reported as 38 and the “Temperature coefficient, CDCl3” value ([3]; daclatasvir proton 2’’’‐NH) is reported as −3.3 ppb/K. The “Temperature coefficient, DMSO‐d6” value ([3]; daclatasvir proton 2’’’‐NH) was −3.8 ppb/K.
In the case of COc1ccc2c(O[C@@H]3C[C@H]4C(=O)N[C@]5(C(=O)NS(=O)(=O)C6CC6)C[C@H]5/C=C\CCCCN(C)C(=O)[C@@H]4C3)cc(-c3nc(C(C)C)cs3)nc2c1C [Simeprevir], the logD [1] is reported as 3.7, the efflux ratio [2] is reported as 330 and the “ER+Inhibitors” value ([4]; Caco-2, in the presence of the efflux inhibitor cocktail) is reported as “highest efflux ratio”. For the same compound, the “ER (efflux ratio, Papp BA/Papp AB)” value ([4]; Caco-2 cell monolayers, no inhibitors) was “largest”, the “Temperature coefficient, CDCl3” value ([3]; simeprevir proton 1’’’‐NH) was −8.8 ppb/K and the “Temperature coefficient, DMSO‐d6” value ([3]; simeprevir proton 1’’’‐NH) was −2.5 ppb/K. The “Temperature coefficient, CDCl3” value ([3]; simeprevir proton 13‐NH) was −1.3 ppb/K and the “Temperature coefficient, DMSO‐d6” value ([3]; simeprevir proton 13‐NH) was −1.0 ppb/K.
In the case of COC(=O)N[C@H](C(=O)N[C@@H](Cc1ccccc1)[C@@H](O)CN(Cc1ccc(-c2ccccn2)cc1)NC(=O)[C@@H](NC(=O)OC)C(C)(C)C)C(C)(C)C [Atazanavir], the efflux ratio [2] is reported as 40, the “Temperature coefficient, CDCl3” value ([3]; atazanavir proton 4‐NH) is reported as −2.0 ppb/K and the “Temperature coefficient, DMSO‐d6” value ([3]; atazanavir proton 4‐NH) is reported as −9.8 ppb/K. The “Temperature coefficient, DMSO‐d6” value ([3]; atazanavir proton 7‐NH) was −4.3 ppb/K, the “Temperature coefficient, DMSO‐d6” value ([3]; atazanavir proton 12‐NH) was −3.5 ppb/K and the “Temperature coefficient, CDCl3” value ([3]; atazanavir proton 15‐NH) was −1.0 ppb/K. For the same compound, the “Temperature coefficient, DMSO‐d6” value ([3]; atazanavir proton 15‐NH) was −6.5 ppb/K.
For C=C[C@@H]1C[C@]1(NC(=O)[C@@H]1C[C@@H](Oc2ncc(OC)c3ccc(Cl)cc23)CN1C(=O)[C@@H](NC(=O)OC(C)(C)C)C(C)(C)C)C(=O)NS(=O)(=O)C1CC1 [Asunaprevir], the logD [1] was 3.1, the efflux ratio [2] was 270 and the “Temperature coefficient, CDCl3” value ([3]; asunaprevir proton 1’’’‐NH) was −4.3 ppb/K. The “Temperature coefficient, DMSO‐d6” value ([3]; asunaprevir proton 1’’’‐NH) was −2.8 ppb/K, the “Temperature coefficient, CDCl3” value ([3]; asunaprevir proton 1’’’’‐NH) was −4.3 ppb/K and the “Temperature coefficient, DMSO‐d6” value ([3]; asunaprevir proton 1’’’’‐NH) was −3.5 ppb/K. For the same compound, the “Temperature coefficient, CDCl3” value ([3]; asunaprevir proton 2’‐NH) was −0.3 ppb/K and the “Temperature coefficient, DMSO‐d6” value ([3]; asunaprevir proton 2’‐NH) was 1.5 ppb/K.
